Laboratory results from ChEMBL document CHEMBL4145471, “New 1,5 and 2,5-disubstituted tetrazoles-dependent activity towards surface barrier of Candida albicans” (Eur J Med Chem, 2018).
Values after ≈ are worked out from the molar mass of the structure shown.

What was measured:
Assay type in all cases: functional
Candida albicans [1] = test: Antifungal activity against Candida albicans ATCC 90028 after 48 hrs by M27-A3 microdilution method; details: ATCC 90028, 48 h
Candida albicans [2] = test: Ratio of MIC for Candida albicans ATCC 90028 in presence of ergosterol to MIC for Candida albicans ATCC 90028 in absence of ergosterol
Method in brief: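 MICs per modified M27-A3 in RPMI with or without ergosterol (final 400 µg/mL, dissolved in 10% DMSO/1% Tween 80 with heating). Inoculum 10³ CFU/mL; tetrazoles and itraconazole tested at 512–1 µg/mL, amphotericin B at 125–0.24 µg/mL. Plates were incubated at 35°C and read at 72 h; MIC was the lowest concentration with no visible growth. Run in triplicate on three days, geometric means.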

Candida albicans [3] = test: Antifungal activity against Candida albicans ATCC 90028 at 4 ug/ml after 48 hrs relative to control
Method in brief: (§1)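 Planktonic broth microdilution per M27-A3 in MOPS-buffered RPMI 1640 (pH 7.0), final inoculum 1.8×10^3 cells/mL, compounds 0.0313–16 µg/mL from 1600 µg/mL stocks in ethanol or DMSO. Incubated at 35°C without agitation; OD405 read at 18 and 48 h. % inhibition was derived from test, sterility (no inoculum) and solvent growth-control wells. Amphotericin B at 0.5 µg/mL served as the 100% control.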

Candida albicans [4] = test: Antifungal activity against Candida albicans ATCC 90028 at 8 ug/ml after 48 hrs relative to control; method in brief: as §1
Candida albicans [5] = test: Antifungal activity against Candida albicans ATCC 90028 at 0.5 ug/ml after 18 hrs relative to control; method in brief: as §1
Candida albicans [6] = test: Antifungal activity against Candida albicans ATCC 90028 at 0.125 ug/ml after 18 hrs relative to control; method in brief: as §1
Candida albicans [7] = test: Antifungal activity against Candida albicans ATCC 90028 at 8 ug/ml after 18 hrs relative to control; method in brief: as §1
Candida albicans [8] = test: Antifungal activity against Candida albicans ATCC 90028 at 4 ug/ml after 18 hrs relative to control; method in brief: as §1
Candida albicans [9] = test: Antifungal activity against Candida albicans ATCC 90028 at 2 ug/ml after 18 hrs relative to control; method in brief: as §1
Candida albicans [10] = test: Antifungal activity against Candida albicans ATCC 90028 at 16 ug/ml after 18 hrs relative to control; method in brief: as §1
Candida albicans [11] = test: Antifungal activity against Candida albicans ATCC 90028 at 0.0313 ug/ml after 18 hrs relative to control
Candida albicans [12] = test: Antifungal activity against Candida albicans ATCC 90028 at 0.0625 ug/ml after 48 hrs relative to control; method in brief: as §1
Candida albicans [13] = test: Antifungal activity against Candida albicans ATCC 90028 at 0.25 ug/ml after 18 hrs relative to control
Method in brief: (§2)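 Fluconazole (water stock, diluted in RPMI 1640) tested by CLSI M27-A3 broth microdilution against C. albicans ATCC 90028. Inoculum 1.8×10^3 cells/mL in RPMI 1640 buffered with MOPS, pH 7.0. Incubation at 35°C without agitation, read at 18 and 48 h. Growth by OD405 and visually; inhibition % calculated against solvent growth-control wells after subtracting sterility-control wells.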

Candida albicans [14] = test: Antifungal activity against Candida albicans ATCC 90028 at 1 ug/ml after 48 hrs relative to control; method in brief: as §1
Candida albicans [15] = test: Antifungal activity against Candida albicans ATCC 90028 at 2 ug/ml after 48 hrs relative to control; method in brief: as §1
Candida albicans [16] = test: Antifungal activity against Candida albicans ATCC 90028 at 0.0313 ug/ml after 48 hrs relative to control
Candida albicans [17] = test: Antifungal activity against Candida albicans ATCC 90028 at 0.5 ug/ml after 48 hrs relative to control; method in brief: as §1
Candida albicans [18] = test: Antifungal activity against Candida albicans ATCC 90028 at 0.25 ug/ml after 48 hrs relative to control; method in brief: as §2
Candida albicans [19] = test: Fungicidal activity against Candida albicans ATCC 90028 at 16 ug/ml after 48 hrs by M27-A3 microdilution method
Method in brief: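 After 48 h at 35°C in M27-A3 microdilution plates (compound at 16 µg/mL), 50 µL aliquots from treated and solvent-control wells were diluted 10^4 in PBS and plated on drug-free Sabouraud dextrose agar, then incubated 48 h at 35°C. Reduction R = lg CFU/mL control − lg CFU/mL treated; R ≥ 3 defined as fungicidal.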

Candida albicans [20] = test: Antifungal activity against Candida albicans ATCC 90028 at 1 ug/ml after 18 hrs relative to control; method in brief: as §1
Candida albicans [21] = test: Antifungal activity against Candida albicans ATCC 90028 at 16 ug/ml after 48 hrs relative to control; method in brief: as §1
Candida albicans [22] = test: Antifungal activity against Candida albicans ATCC 90028 at 0.125 ug/ml after 48 hrs relative to control; method in brief: as §1
Candida albicans [23] = test: Antifungal activity against Candida albicans ATCC 90028 at 0.0625 ug/ml after 18 hrs relative to control
Candida albicans [24] = test: Antifungal activity against Candida albicans ATCC 90028 after 72 hrs by M27-A3 microdilution method; details: ATCC 90028, 72 h
Candida albicans [25] = test: Antifungal activity against Candida albicans ATCC 90028 after 72 hrs in presence of ergosterol by M27-A3 microdilution method; details: ATCC 90028, 72 h
Method in brief: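 Ergosterol-modified M27-A3 assay. Compounds at 512-1 µg/mL serially diluted in RPMI; the 10^3 CFU/mL inoculum is made in RPMI with ergosterol (dissolved in 10% DMSO/1% Tween 80, heated), giving 400 µg/mL ergosterol in the wells. Itraconazole and amphotericin B serve as controls. Plates at 35°C, read after 72 h. MIC is the lowest concentration without visible growth; triplicate on three days, geometric means.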

Row | Structure (SMILES) | Activity (Candida albicans [3]) | Activity (Candida albicans [4]) | Activity (Candida albicans [5]) | Activity (Candida albicans [6]) | Activity (Candida albicans [7]) | Activity (Candida albicans [8]) | Activity (Candida albicans [9]) | Activity (Candida albicans [10]) | Activity (Candida albicans [11]) | Activity (Candida albicans [12]) | Activity (Candida albicans [13]) | Activity (Candida albicans [14]) | Activity (Candida albicans [15]) | Activity (Candida albicans [16]) | Activity (Candida albicans [17]) | Activity (Candida albicans [18]) | Activity (Candida albicans [19]) | Activity (Candida albicans [20]) | Activity (Candida albicans [21]) | Activity (Candida albicans [22]) | also measured
1 | OC(Cn1cncn1)(Cn1cncn1)c1ccc(F)cc1F [FLUCONAZOLE] |  |  |  |  |  |  |  |  |  |  |  |  |  |  |  |  |  |  |  |  | MIC (Candida albicans [1]): 0.25 µg/mL (≈ 0.816 µM)
2 | CCC(C)n1ncn(-c2ccc(N3CCN(c4ccc(OCC5COC(Cn6cncn6)(c6ccc(Cl)cc6Cl)O5)cc4)CC3)cc2)c1=O (centres undefined) [ITRACONAZOLE] |  |  |  |  |  |  |  |  |  |  |  |  |  |  |  |  |  |  |  |  | Ratio (Candida albicans [2]): 2
3 | ClCCCn1nnc(-c2ccccc2Cl)n1 | 98.5% | 99.05% | 98.9% | 99.62% | 98.9% | 99.32% | 95% | 94.16% | 99.97% | 99.03% | 99.95% | 98.69% | 98.6% | 99.17% | 98.89% | 98.96% | 0.51 log10CFU/ml | 98.99% | 98.34% | 99.13% | Activity (Candida albicans [23]): 98.61%
4 | Clc1ccccc1-c1nnn(CCCN2CCOCC2)n1 | 98.91% | 98.97% | 98.11% | 98.25% | 98.97% | 98.62% | 92.76% | 99.64% | 100% | 99% | 90.79% | 99.02% | 97.16% | 99.12% | 98.83% | 98.01% | -0.08 log10CFU/ml | 98.01% | 99.2% | 98.94% | Activity (Candida albicans [23]): 98.7%
5 | C[C@@H]1[C@H](O)[C@@H](C)/C=C/C=C/C=C/C=C/C=C/C=C/C=C/[C@H](O[C@@H]2O[C@H](C)[C@@H](O)[C@H](N)[C@@H]2O)C[C@@H]2O[C@](O)(C[C@@H](O)C[C@@H](O)[C@H](O)CC[C@@H](O)C[C@@H](O)CC(=O)O[C@H]1C)C[C@H](O)[C@H]2C(=O)O [AMPHOTERICIN B] |  |  | 100% |  |  |  |  |  |  |  |  |  |  |  | 100% |  |  |  |  |  | MIC (Candida albicans [24]): 0.03 µg/mL (≈ 0.0325 µM); MIC (Candida albicans [25]): 0.24 µg/mL
6 | CCOC(=O)CCn1nnc(-c2ccc(C)cc2)n1 | 98.95% | 99.14% | 99.07% | 99.76% | 99.61% | 98.99% | 98.19% | 99.98% | 99.31% | 98.79% | 98.38% | 96.34% | 98.95% | 98.81% | 99.16% | 98.95% | -0.23 log10CFU/ml | 45.15% | 99.37% | 98.72% | Activity (Candida albicans [23]): 99.51%
